# Screens (PubChem BioAssay)
# Sampled rows, rich in hits. Any-hit rate of the full collection: about 2.2%.
# SUMO Mot1 rescue: inhibitors of SUMOylation pathway: yeast Mot1-301 growth rescue; S. cerevisiae Mot1-301 growth rescue, ATP luminescence, 38.5C; percent above DMSO median, 100 means doubled; growth rescue, % at 18.8 µM; 320,000 tested, 1% active; AID 2716;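 active = every valid replicate shows activation above 250% relative to neutral control wells; inactive = the rest, any valid replicate at or below 250%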;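 note: OY570 slx delta 5 strain wells were the positive control but not used for scaling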
# Yeast superoxide: yeast age-related superoxide inhibition as caloric restriction mimetic; S. cerevisiae aged cells, superoxide DHE fluorescence; hits give low values; superoxide response (% of plate mean), % at 10 µM; 330,000 tested, 0.18% active;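 active = superoxide response under a set limit, about three screen SD below normal, cut at about 65% in these data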;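 note: yeast aged for seven days with compound at 30 °C before DHE staining; 100% = average MFI of all compound-treated wells on the plate with controls excluded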
# PglD DTNB: inhibitors of Campylobacter jejuni PglD acetyltransferase. 360,000 tested, 0.098% active. purified PglD enzyme, DTNB colorimetric CoA detection. inhibition, % at 12.5 µM; in the data active = inhibition above about 16%, passing the limit was not always enough
# Cneo AK release: causes C. neoformans cell lysis; 360,000 tested, 0.2% active; lysis activity, % at 15 µM; adenylate kinase release luminescence, 4 h; normalised: neutral wells 0, clomiphene wells 100;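 active = mean lysis activity across replicates of at least 80%, whatever share of replicates individually reach that level; inactive = mean lysis activity below 80%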
#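 read-out = cell lysis signal | test system = log-phase Cryptococcus neoformans yeast cells | input = cells at 5 × 10^6 per mL | medium = fresh YPD growth medium | signal = luminescent adenylate kinase detection reagent | timing = 4 h at 37 °C static, read 1 h later | dosing = single dose | controls = Clomiphene as positive lysis control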
# rRNA inh HTS: inhibits bacterial ribosomal RNA function over humanized ribosomes | E. coli WT GFP vs humanized-ribosome RFP mutants, fluorescence, 24 h; hits give low values; DMSO median 0, no signal -100 | GFP signal change (wild-type ribosome), % (test concentration not listed) | 350,000 tested, 1.6% active | AID 720706;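 active = significant combined selectivity score with lowered wild-type GFP, culture density cut under 30%, mutant RFP and density less affected; inactive = any of these conditions unmet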
# Mot1 SUMO dose: yeast SUMO pathway inhibition in dose response. shares compounds with SUMO Mot1 rescue. S. cerevisiae Mot1-301 galactose growth, ATP luminescence, 24 h; -100 = growth of slx-deleted rescue strain. growth activity, percent, % at 42 µM. 2,300 tested, under 10 active;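 active = Signal drops as the depositor expects, and the fitted half-maximal dose is no more than ten times the top valid tested dose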;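 note: more negative values mean stronger growth rescue toward the control strain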
# * = called active by the depositor; . = no result given; + = active, no number.
SMILES,SUMO Mot1 rescue,Yeast superoxide,PglD DTNB,Cneo AK release,rRNA inh HTS,Mot1 SUMO dose
CCOC(=O)c1[nH]c2ccc(F)cc2c1NC(=O)CCN1CCOCC1,383.0*,96.8,.,.,-1.6,0.0
CN(C)C(=O)C[C@@H]1CC[C@H]2[C@@H](COC[C@H](O)CN2CC2CCCC2)O1,.,.,6.7,0.5,2.6,.
COc1cccc(NC(=O)N[C@H]2CC[C@@H](CC(=O)N3CCCCC3)O[C@@H]2CO)c1,.,.,10.3,-19.0,-2.2,.
COc1ccc(NS(=O)(=O)c2cccc(C(=O)NCCCn3ccnc3)c2)cc1,451.5*,87.1,-3.0,-0.6,3.1,-0.1
Cc1nc2c(-c3ccccc3)c(C)nn2c(N)c1-c1ccccc1,-0.8,116.1,.,.,.,.
Cc1ccc(S(=O)(=O)Cc2ccc(C(=O)N3CCN(c4ccccn4)CC3)o2)cc1,537.2*,95.3,0.5,-0.9,-4.4,-0.2
Cn1c(CN2CCOCC2)nnc1SCC(N)=O,538.2*,92.7,-5.4,-0.5,.,0.8
Cc1sc2nc(SCC(=O)NCCOCCO)n(C)c(=O)c2c1C,982.5*,100.5,2.1,0.6,.,0.2
C[C@H]1CCCCO[C@@H](CN(C)S(=O)(=O)c2ccccc2)[C@@H](C)CN([C@@H](C)CO)C(=O)c2cc(NS(=O)(=O)c3ccc(F)cc3)ccc2O1,.,.,6.3,55.6,-3.4,.
Nc1ccc(N2CCN(c3ccc(F)cc3)CC2)cc1,903.1*,85.5,.,.,3.2,0.4
COc1ccc(CN(C)S(=O)(=O)c2nnc(NC(=O)c3cccc(OC)c3)s2)cc1,4.8,92.7,1.9,0.4,-8.8,.
O=C(c1cc(-c2ccccc2)nc2ccccc12)N1CCOCC1,79.7,99.2,-2.3,-0.2,.,.
O=C(C[C@H]1C=C[C@@H](NS(=O)(=O)c2ccc(F)cc2)[C@@H](CO)O1)NCc1ccncn1,.,.,-1.6,-1.4,3.0,.
CS(=O)(=O)N1CC2(C1)[C@@H](c1ccccc1)[C@@H](CO)N2C(=O)C1CCC1,.,.,.,.,3.8,.
C=CC(COCc1ccccc1)N(C(=O)OC(C)(C)C)S(=O)(=O)c1ccccc1Br (stereo not given),137.3,84.6,7.6,1.5,1.9,.
C[C@@H]1CN([C@@H](C)CO)S(=O)(=O)c2ccc(C#CCN(C)C)cc2O[C@H]1CN(C)Cc1ccc(F)cc1,.,.,7.4,-0.7,-27.4,.
O=C(C[C@H]1C[C@@H]2c3cc(NS(=O)(=O)c4ccc(F)cc4)ccc3O[C@@H]2[C@@H](CO)O1)N1CCCCC1,.,.,-1.4,4.3,-4.5,.
C=CCNC(=O)NC(=O)COC(=O)/C(C#N)=C/c1cc(C)n(CC(C)C)c1C,+,140.0,-5.2,-1.9,.,1.0
CS(=O)(=O)N1CCCC(C(=O)Nc2cccc(F)c2)C1 (stereo not given),-5.4,103.8,-0.4,0.7,7.1,.
S=c1[nH]nc(-c2cc(-c3ccccn3)nc3ccccc23)o1,13.0,152.1,.,.,-14.9,.
O=C(CCCCCn1c(=O)[nH]c2ccsc2c1=O)NCc1ccc(F)cc1,883.0*,103.0,-3.5,-2.8,.,0.4
COc1ccc(C2=C(N)c3ccccc3C2=O)cc1,457.1*,162.3,-5.0,-1.6,.,-1.7
O=C(c1ccccc1)N1CCN(c2ccccc2)CC1,.,.,-2.0,0.7,5.2,.
FC(F)(F)c1nnc(-c2ccccc2)nc1Oc1ccc(Cl)cc1Cl,738.6*,106.2,3.3,-2.0,.,0.0
CCC(=O)N1c2ccc(S(=O)(=O)N3CCN(c4ccc([N+](=O)[O-])cc4)CC3)cc2CC1C (stereo not given),456.4*,101.6,-4.8,0.5,4.5,-0.5
SMILES,SUMO Mot1 rescue,Yeast superoxide,PglD DTNB,Cneo AK release,rRNA inh HTS,Mot1 SUMO dose
Cc1noc(C)c1NC(=O)Nc1ccc2c(c1)C(=O)N([C@@H](C)CO)C[C@@H](C)[C@H](CN(C)C(=O)CCCN(C)C)OCCCC[C@H](C)O2,.,.,-1.7,-4.2,4.0,.
CCC(C)c1ccc(S(=O)(=O)N2CCN(C(=O)COc3ccc4c(C)cc(=O)oc4c3)CC2)cc1 (stereo not given),524.1*,110.1,.,.,.,0.2
COc1ccc(-c2cc3cc(C(=O)O)ccn3c2C(=O)c2ccccc2)cc1,-6.3,89.0,-9.4,4.0,-44.0,.
CCCc1cn(CC[C@H]2CC[C@@H](NC(=O)Cc3cccnc3)[C@H](CO)O2)nn1,.,.,-0.6,51.3,1.3,.
O=S(=O)(NC1CC2CCC1C2)c1ccc(Br)cc1 (stereo not given),175.7,146.7,0.6,-0.9,-25.9,.
Cc1ccc(CC(=O)O/N=C(\N)c2cccc([N+](=O)[O-])c2)cc1,448.1*,107.5,.,.,2.4,0.2
CCNc1nc(NCC)nc(SCCOC(=O)Nc2ccccc2)n1,+,103.0,-3.2,-0.4,.,-0.4
NC(=O)c1ccccc1NC(=O)c1ccc2c(c1)OCO2,700.2*,104.0,-1.4,-4.5,15.8,-0.9
O=C(NCc1ccccn1)[C@@H]1[C@@H](CO)[C@@H]2Cn3c(cccc3=O)[C@@H]2N1CCc1ccccc1,.,.,-1.3,33.3,0.3,.
COCC(=O)Nc1ccc2c(c1)[C@H]1C[C@@H](CC(=O)NCc3ccc(OC)cc3)O[C@@H](CO)[C@H]1O2,.,.,2.5,0.0,1.8,.
Cc1ccc(NC(=O)C(CC(C)C)NC(=O)C2CCC(C)CC2)nc1 (stereo not given),634.2*,91.4,.,.,.,0.3
CCCNC(=O)C[C@@H]1C[C@@H]2c3cc(NS(=O)(=O)c4ccccc4)ccc3O[C@@H]2[C@@H](CO)O1,.,.,-6.0,-4.3,-1.2,.
O=C(CCCN1C(=O)/C(=C/c2ccc3c(c2)OCO3)SC1=S)Nc1ccc(C(=O)O)cc1,4.6,101.6,-1.5,-2.3,.,.
O=C(Nc1nnc(-c2ccco2)o1)c1ccc(S(=O)(=O)N2CCCC2)cc1,473.7*,101.7,.,.,.,-0.4
Cc1cc(=O)oc2ccc(OC(=O)CC(C)C)cc12,810.2*,99.7,.,.,-12.8,0.0
Fc1ccc(-c2cc(C(F)(F)F)nc(NCc3cccs3)n2)cc1,457.7*,106.0,-0.7,-1.5,.,0.6
Cc1ccc(-c2csc(NC(=O)CSc3nc(C)cs3)n2)cc1,541.2*,97.5,3.5,1.8,-33.5,0.1
Cc1cccc(OCC(O)CN2C(C)(C)CC(O)CC2(C)C)c1 (stereo not given),571.0*,86.4,-2.9,10.6,.,0.3
C=C(C)C(=O)OC1(C(F)(F)F)Oc2cc(C)ccc2NC1=O (stereo not given),363.2*,97.0,0.2,-1.3,.,-1.5
Cc1noc(C)c1NC(=O)N(C)C[C@@H]1Oc2ccc(NC(=O)Nc3ccc(C(F)(F)F)cc3)cc2C(=O)N([C@@H](C)CO)C[C@H]1C,.,.,-0.7,2.3,0.0,.
Cc1nn(C)cc1CNC(=O)C1CCC(=O)N(Cc2cccc(C(F)(F)F)c2)C1 (stereo not given),374.7*,108.3,0.2,2.6,12.2,-0.1
